Laboratory results taken from publication PMC11650976 (Dalton Transactions (Cambridge, England : 2003), 2024).

Experiments:
[1] = tested on: MDA-MB-231 (triple negative breast cancer cell); test: In vitro cytotoxicity; type: cell-based, human; conditions: for IC50: read-out: IC50 MDA-MB-231, 72 h, MTT, mean ± S.D (n = 6)
Procedure, shortened: (§1)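 Adherent cancer cells were exposed to test compound for 72 h. The series was a 3-fold dilution starting at 100 μM.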

BT-333 (glioblastoma) = test: In vitro cytotoxicity; type: cell-based, human; conditions: read-out: IC50 BT-333; 72 h, MTT, mean ± S.D (n = 6)
Procedure, shortened: as §1

[2] = tested on: MRC5 (human lung fibroblast); test: Cytotoxicity in normal cells MRC5; type: cell-based; conditions: read-out: IC50 MRC5; mean ± S.D (n = 6)
[3] = Solution stability in DMEM; type: physicochemical; conditions: 48 h, reading at λ = 260 nm
MDA-MB-231 cancer cells = test: Whole cellular uptake of Au; type: cell-based, human; conditions: 10 μM for 18 h, GFAAS
Procedure, shortened: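 Adherent MDA-MB-231 cells were incubated with the test compound at 10 μM for 18 h. Whole-cell gold content was then measured by graphite furnace AAS. Data are mean ± s.e.m. (n = 3), compared by ordinary one-way ANOVA.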

[4] = tested on: mitochondria of MDA-MB-231 cancer cells; test: Mitochondria uptake of Au; type: cell-based, human; conditions: 10 μM for 18 h, 20 million cells, GFAAS, n = 2
Procedure, shortened: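 MDA-MB-231 cells (20 million) were treated with test compound at 10 μM for 18 h. Standard fractionation then gave pure mitochondria, and gold content was measured by GFAAS. Data are mean ± s.e.m. (n = 2), compared by ordinary one-way ANOVA.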

MDA-MB-231 cells [5] = test: Intracellular ROS determination; type: cell-based, human; conditions: 10 μM, 90 minutes, DCF-DA, FACS
Procedure, shortened: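 MDA-MB-231 cells were exposed to the test compound at 5 and 10 μM. The text gives 90 min of exposure, and the figure legend gives 2 h. Cells were then stained with 2′,7′-dichlorodihydrofluorescein diacetate, and intracellular fluorescence was read by flow cytometry at 488 nm. Groups were compared by ordinary one-way ANOVA.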

MDA-MB-231 cells [6] = test: Mitochondria membrane potential determination using TMRE dye; type: cell-based, human; conditions: for effect on mitochondria membrane potential (TMRE fluorescence): 5 and 10 μM for 2 hours

bis-[1,2-bis-(diphenylphosphino)benzene]gold(III) chloride [3-AuCl4]
IC50 [1]: 1520 ± 210 nM
IC50 (BT-333 (glioblastoma)): 1380 ± 230 nM
IC50 [2]: 4470 ± 50 nM
solution stability in DMEM [3]: showed solution stability for 48 h but significant reduction in peak intensity after 1 h of incubation
whole cell uptake (Au content) (MDA-MB-231 cancer cells): significantly higher whole cell uptake compared to their Au(I) counterparts
mitochondria uptake (Au) [4]: 375 nmol/20 million cells
intracellular ROS produced (MDA-MB-231 cells [5]): significant difference in the ROS produced by 3-AuCl4 compared to 1-Cl
decrease in TMRE fluorescence intensity (mitochondria membrane potential) (MDA-MB-231 cells [6]; 10 μM, 2 hours): about 53%
effect on mitochondria membrane potential (TMRE fluorescence) (MDA-MB-231 cells [6]): concentration dependent decrease in fluorescence intensity

bis-[1,2-bis-(diphenylphosphino)benzene]gold(III) chloride [3-PF6]
IC50 [1]: 4920 ± 210 nM
IC50 (BT-333 (glioblastoma)): 1760 ± 120 nM
whole cell uptake (Au content) (MDA-MB-231 cancer cells): significantly higher whole cell uptake compared to their Au(I) counterparts

[Au+].[Cl-].c1ccc(P(c2ccccc2)c2ccccc2P(c2ccccc2)c2ccccc2)cc1.c1ccc(P(c2ccccc2)c2ccccc2P(c2ccccc2)c2ccccc2)cc1 [1-PF6, bis-[1,2-bis-(diphenylphosphino)benzene]gold(I)]
fold more cytotoxic than Au(III) 3-PF6 counterpart (IC50) ([1]; in both cancer cell lines tested (MDA-MB-231, BT-333)): 4–16 fold
IC50 [1]: 300 ± 100 nM
IC50 (BT-333 (glioblastoma)): 380 ± 20 nM
IC50 [2]: 1910 ± 30 nM
whole cell uptake (Au content) (MDA-MB-231 cancer cells): taken up more effectively compared to 1-AuCl4

[Au+].[Cl-].c1ccc(P(c2ccccc2)c2ccccc2P(c2ccccc2)c2ccccc2)cc1.c1ccc(P(c2ccccc2)c2ccccc2P(c2ccccc2)c2ccccc2)cc1 [1-Cl, bis-[1,2-bis-(diphenylphosphino)benzene]gold(I)]
IC50 [1]: 1140 ± 120 nM
IC50 (BT-333 (glioblastoma)): 410 ± 200 nM
IC50 [2]: 1350 ± 40 nM
solution stability in DMEM [3]: stable in DMEM for 48 h without the formation of new adducts or reduction in peak intensity
whole cell uptake (Au content) (MDA-MB-231 cancer cells): taken up more effectively compared to 1-AuCl4
mitochondria uptake (Au) [4]: 214.5 nmol/20 million cells
effect on mitochondria membrane potential (TMRE fluorescence) (MDA-MB-231 cells [6]): did not affect the mitochondria membrane potential significantly

[Au+].[Cl-].c1ccc(P(c2ccccc2)c2ccccc2P(c2ccccc2)c2ccccc2)cc1.c1ccc(P(c2ccccc2)c2ccccc2P(c2ccccc2)c2ccccc2)cc1 [1-AuCl4, bis-[1,2-bis-(diphenylphosphino)benzene]gold(I)]
IC50 [1]: 1780 ± 150 nM
IC50 (BT-333 (glioblastoma)): 1300 ± 40 nM
IC50 [2]: 930 ± 20 nM

[Au+].[Cl-].c1ccc(P(c2ccccc2)c2ccccc2P(c2ccccc2)c2ccccc2)cc1.c1ccc(P(c2ccccc2)c2ccccc2P(c2ccccc2)c2ccccc2)cc1 [1-BF4, bis-[1,2-bis-(diphenylphosphino)benzene]gold(I)]
IC50 [1]: 820 ± 110 nM
IC50 (BT-333 (glioblastoma)): 660 ± 20 nM
